Data on twelve compounds can be found in ChEMBL document CHEMBL1153445, “Alkenyl substituted bicyclic nucleoside analogues retain nanomolar potency against Varicella Zoster Virus” (Bioorg Med Chem, 2009).

As a reminder, the CC50 is the concentration giving 50% cytotoxicity. Low values mean greater toxicity to the cells, high ones lower toxicity to the cells. The term EC50 denotes the concentration at which the effect is half-maximal. A word on the IC50: it is the point on the concentration scale where inhibition reaches its midpoint. A high value points to weaker potency.

A short description of series [1]: Cytotoxicity against human HEL cells. It is filed as cell-based. The settings on record: for MCC: read-out: MIC.
In series [2] the test system is Human alphaherpesvirus 3. Description: Antiviral activity against Varicella Zoster virus Oka infected in HEL cells assessed as reduction in viral plaque formation after 5 days. The series is classed as functional, organism-based. The conditions noted are these: Human alphaherpesvirus 3, Oka, 120 h. The gist of the method:
(§1)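 Confluent HEL cell monolayers infected with 20 PFU VZV per well; after 1–2 h adsorption, residual virus removed and cells incubated in MEM with 2% inactivated FCS, 1% L-glutamine, 0.3% sodium bicarbonate plus graded compound concentrations.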

Series [3] in a line: Inhibition of Varicella Zoster virus thymidine kinase-mediated [3H]thymidine phosphorylation. Also noted: species or system Human alphaherpesvirus 3.
The test system of series [4] is Human alphaherpesvirus 3. Kind of series: Antiviral activity against Varicella Zoster virus YS infected in HEL cells assessed as reduction in viral plaque formation after 5 days. The series is classed as functional, organism-based. The settings on record: Human alphaherpesvirus 3, YS, 120 h. An outline of the steps: as §1

For the compound `CCCCc1ccc(-c2cc3cn([C@H]4C[C@H](O)[C@@H](CO)O4)c(=O)nc3o2)cc1`, in series [1], the MCC was no less than 50 µM.
Consider `CCCc1ccc(-c2cc3cn([C@H]4C[C@H](O)[C@@H](CO)O4)c(=O)nc3o2)cc1`, for which the MCC in series [1] is no less than 50 µM.
Take `CCC/C=C/c1ccccc1-c1cc2cn([C@H]3C[C@H](O)[C@@H](CO)O3)c(=O)nc2o1`: in series [1], the CC50 came out at 41 µM and the MCC was found to be 80 µM. The EC50 in series [2] was found to be 8400 nM. The half-inhibitory concentration (IC50) in series [3] came out at 119000 nM.
In turn, `CCC/C=C/c1ccc(-c2cc3cn([C@H]4C[C@H](O)[C@@H](CO)O4)c(=O)nc3o2)cc1` came in with a CC50 in series [1] greater than 200 µM. Moreover, the MCC in series [1] is greater than 5 µM. Besides, the EC50 in series [2] came out at 0.3 nM; in series [4] it was 0.8 nM. The compound also showed an IC50 in series [3] of 2300 nM.
For `CC/C=C/c1ccc(-c2cc3cn([C@H]4C[C@H](O)[C@@H](CO)O4)c(=O)nc3o2)cc1`, in that order: greater than 200 µM, no less than 5 µM, 0.6 nM, 7 nM and 2400 nM.
As for `C/C=C/c1ccc(-c2cc3cn([C@H]4C[C@H](O)[C@@H](CO)O4)c(=O)nc3o2)cc1`, in series [1], the CC50 was greater than 200 µM and the MCC is no less than 50 µM. The 50% effective concentration (EC50) in series [2] was found to be 4 nM. Moreover, inhibition in series [3] was half-maximal at 1900 nM (IC50). Also, the EC50 in series [4] stood at 4 nM.
For `CC/C=C/c1ccccc1-c1cc2cn([C@H]3C[C@H](O)[C@@H](CO)O3)c(=O)nc2o1`, in series [1], the CC50 was found to be 102 µM and the MCC amounted to 400 µM. Moreover, in series [2], the EC50 came to 33000 nM. Moreover, the IC50 in series [3] worked out at 3800 nM.
As to `C/C=C/c1cccc(-c2cc3cn([C@H]4C[C@H](O)[C@@H](CO)O4)c(=O)nc3o2)c1`, the CC50 in series [1] is greater than 200 µM. Besides, in series [1], the MCC is greater than 200 µM. Further, the figures for the EC50 in series [2] and in series [4] were 13000 nM and 58000 nM, respectively. The compound further returned a half-maximal inhibitory concentration (IC50) in series [3] of 2600 nM.
`CCC/C=C/c1cccc(-c2cc3cn([C@H]4C[C@H](O)[C@@H](CO)O4)c(=O)nc3o2)c1` gave a CC50 in series [1] greater than 200 µM. Moreover, the MCC in series [1] was no less than 200 µM. Moreover, the 50% effective concentration (EC50) in series [2] stood at 1100 nM; in series [4] it was 1300 nM. This compound also had an IC50 in series [3] of 397000 nM.
For `CC/C=C/c1cccc(-c2cc3cn([C@H]4C[C@H](O)[C@@H](CO)O4)c(=O)nc3o2)c1`, in that order: 68 µM, no less than 20 µM, 1900 nM, 2300 nM and 23000 nM.
For the compound `C/C=C/c1ccccc1-c1cc2cn([C@H]3C[C@H](O)[C@@H](CO)O3)c(=O)nc2o1`, in series [1], the CC50 amounted to 103 µM and the MCC turned out to be 400 µM. For the same compound, in series [2], the EC50 was 12000 nM. In series [3], the IC50 worked out at 310 nM.
`CCCCCc1ccc(-c2cc3cn([C@H]4C[C@H](O)[C@@H](CO)O4)c(=O)nc3o2)cc1` [CF1743]: the MCC in series [1] was no less than 50 µM.
